Data on two compounds can be found in ChEMBL document CHEMBL1135421, “2-(Anilinomethyl)imidazolines as alpha1 adrenergic receptor agonists: the discovery of alpha1a subtype selective 2'-alkylsulfonyl-substituted analogues” (J Med Chem, 2002).

In experiment [1] the target is T1, Alpha-2C adrenergic receptor (Homo sapiens, UniProt P18825).
T1 sequence (P18825 whole entry): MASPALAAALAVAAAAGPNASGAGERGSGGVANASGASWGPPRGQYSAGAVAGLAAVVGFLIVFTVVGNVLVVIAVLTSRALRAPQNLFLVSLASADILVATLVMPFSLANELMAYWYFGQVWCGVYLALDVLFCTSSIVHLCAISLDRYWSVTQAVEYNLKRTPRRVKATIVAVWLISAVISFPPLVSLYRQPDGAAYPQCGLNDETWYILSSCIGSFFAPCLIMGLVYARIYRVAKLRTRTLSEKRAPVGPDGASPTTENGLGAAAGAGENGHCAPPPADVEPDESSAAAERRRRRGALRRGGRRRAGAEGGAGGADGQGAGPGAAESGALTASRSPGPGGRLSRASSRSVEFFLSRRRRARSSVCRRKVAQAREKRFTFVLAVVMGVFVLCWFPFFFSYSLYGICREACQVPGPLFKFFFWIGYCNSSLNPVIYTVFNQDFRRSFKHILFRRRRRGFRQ
Put plainly: Agonist potency at Alpha-2C adrenergic receptor assayed in CHO cells expressing human Alpha-2C adrenergic receptor. The experiment is classed as functional, cell-based.

Experiment [2] concerns the target T2, Alpha-1A adrenergic receptor (Homo sapiens) (UniProt P35348).
T2 sequence (whole entry): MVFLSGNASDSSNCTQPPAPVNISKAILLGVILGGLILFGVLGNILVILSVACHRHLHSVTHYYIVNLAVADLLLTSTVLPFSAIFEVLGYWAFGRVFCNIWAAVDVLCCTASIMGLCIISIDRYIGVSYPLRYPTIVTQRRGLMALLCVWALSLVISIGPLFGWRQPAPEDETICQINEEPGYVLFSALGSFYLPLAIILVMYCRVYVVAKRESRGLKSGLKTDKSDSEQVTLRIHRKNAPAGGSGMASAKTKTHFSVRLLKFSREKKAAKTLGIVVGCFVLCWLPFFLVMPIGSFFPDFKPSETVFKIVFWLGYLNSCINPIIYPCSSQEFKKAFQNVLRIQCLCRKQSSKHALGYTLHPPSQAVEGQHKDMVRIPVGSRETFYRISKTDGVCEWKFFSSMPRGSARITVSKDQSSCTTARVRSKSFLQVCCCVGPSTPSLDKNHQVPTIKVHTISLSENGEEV
Description: Efficacy as % of the maximal effect observed for nonselective agonist phenylephrine in rat-1 fibroblasts expressing human Alpha-1 adrenergic receptor. The experiment is classed as functional. The method, boiled down: (§1)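 Rat-1 fibroblasts expressing human α1a/α1b/α1d, grown in DMEM with 10% heat-inactivated FBS and 0.6 mg/mL G418, plated 6000 cells/well and cultured 48 h at 37 °C. Loaded 2 h at 37 °C with Calcium Green (4 μM), 0.2% pluronic acid and 2.5 mM probenecid in HEPES buffer pH 7.4. FLIPR read at room temperature: 10 s baseline, then 50 s after compound. 11-point curves as % of 40 μM phenylephrine response, top concentration typically 5 μM.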

For experiment [3], the target named is T3, Alpha-1B adrenergic receptor (Homo sapiens, UniProt P35368).
T3 sequence (P35368 whole entry): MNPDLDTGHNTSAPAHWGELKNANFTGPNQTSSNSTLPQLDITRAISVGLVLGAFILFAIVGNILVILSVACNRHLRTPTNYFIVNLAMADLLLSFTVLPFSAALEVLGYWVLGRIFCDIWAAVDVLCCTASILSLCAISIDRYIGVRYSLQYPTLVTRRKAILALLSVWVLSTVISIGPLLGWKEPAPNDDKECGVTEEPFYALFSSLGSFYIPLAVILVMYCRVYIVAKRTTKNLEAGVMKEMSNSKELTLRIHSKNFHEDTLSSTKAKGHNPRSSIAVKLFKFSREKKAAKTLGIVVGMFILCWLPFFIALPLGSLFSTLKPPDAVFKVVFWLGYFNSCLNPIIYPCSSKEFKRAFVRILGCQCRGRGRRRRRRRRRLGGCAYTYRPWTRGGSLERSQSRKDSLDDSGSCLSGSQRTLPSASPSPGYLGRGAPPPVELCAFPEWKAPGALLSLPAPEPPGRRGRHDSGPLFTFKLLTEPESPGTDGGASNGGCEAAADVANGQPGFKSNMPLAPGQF
Description: Agonist potency at Alpha-1B adrenergic receptor expressed in rat-1 fibroblasts. The experiment is classed as functional.

The target in experiment [4] is T4, Alpha-2A adrenergic receptor (Homo sapiens) (UniProt P08913).
T4 sequence (whole entry): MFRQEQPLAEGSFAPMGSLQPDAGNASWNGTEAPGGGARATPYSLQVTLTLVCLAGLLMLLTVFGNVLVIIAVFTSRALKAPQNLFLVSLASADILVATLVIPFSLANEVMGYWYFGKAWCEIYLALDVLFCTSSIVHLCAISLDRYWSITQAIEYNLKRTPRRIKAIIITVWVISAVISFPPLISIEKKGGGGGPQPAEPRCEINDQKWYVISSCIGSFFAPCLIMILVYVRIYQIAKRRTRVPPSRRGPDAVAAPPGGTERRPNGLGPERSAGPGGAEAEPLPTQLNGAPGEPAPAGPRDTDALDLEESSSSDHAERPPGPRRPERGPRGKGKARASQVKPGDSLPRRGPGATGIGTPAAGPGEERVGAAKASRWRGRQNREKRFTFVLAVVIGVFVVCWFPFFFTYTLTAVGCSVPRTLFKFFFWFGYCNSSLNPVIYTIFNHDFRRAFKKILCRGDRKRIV
Put plainly: Efficacy as percentage of the maximal effect observed for nonselective agonist UK-14304 in CHO cells expressing human Alpha-2A adrenergic receptor. The experiment is classed as functional, cell-based.

Experiment [5] addresses T5, Alpha-1A adrenergic receptor (Homo sapiens, UniProt P35348).
T5 sequence (P35348 whole entry): T2 sequence (whole entry)
Put plainly: Agonist potency at Alpha-1 adrenergic receptor assayed in rat-1 fibroblasts expressing human Alpha-1 adrenergic receptor. The experiment is classed as functional. The method, boiled down:
as §1

The target of experiment [6] is T6, Alpha-1D adrenergic receptor (Homo sapiens, UniProt P25100).
T6 sequence (P25100 whole entry): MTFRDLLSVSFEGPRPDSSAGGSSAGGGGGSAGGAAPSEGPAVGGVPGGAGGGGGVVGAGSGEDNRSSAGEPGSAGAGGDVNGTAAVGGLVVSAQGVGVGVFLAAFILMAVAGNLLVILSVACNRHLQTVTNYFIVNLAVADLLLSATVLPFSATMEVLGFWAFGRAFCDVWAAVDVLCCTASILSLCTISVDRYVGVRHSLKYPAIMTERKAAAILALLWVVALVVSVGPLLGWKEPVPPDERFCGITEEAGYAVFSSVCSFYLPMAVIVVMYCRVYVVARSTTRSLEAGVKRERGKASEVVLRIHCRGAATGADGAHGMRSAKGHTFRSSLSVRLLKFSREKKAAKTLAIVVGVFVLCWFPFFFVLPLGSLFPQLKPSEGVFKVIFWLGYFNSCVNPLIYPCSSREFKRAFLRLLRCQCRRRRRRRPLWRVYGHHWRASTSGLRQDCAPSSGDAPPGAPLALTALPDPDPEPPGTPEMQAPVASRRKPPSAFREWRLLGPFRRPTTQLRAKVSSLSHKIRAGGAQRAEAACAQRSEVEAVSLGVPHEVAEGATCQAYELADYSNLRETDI
Put plainly: Agonist potency at Alpha-1D adrenergic receptor assayed in rat-1 fibroblasts expressing human Alpha-1D adrenergic receptor. The experiment is classed as functional. The method, boiled down: as §1

Experiment [7] has as its target T7, Alpha-2A adrenergic receptor (Homo sapiens, UniProt P08913).
T7 sequence (P08913 whole entry): T4 sequence (whole entry)
Description: Affinity to human Alpha-2A adrenergic receptor determined by radioligand binding techniques from chinese hamster ovary (CHO) cells. The experiment is classed as cell-based.

Usually EC50 stands for the concentration giving half of the maximal effect. In general, Ki refers to the equilibrium dissociation constant of an inhibitor or competing ligand from its target. Lower therefore signals higher affinity. `CSc1ccc(C(F)(F)F)cc1NCC1=NCCN1`: the 50% effective concentration (EC50) in experiment [1] was 7.94 nM; in experiment [3], 6.03 nM; in experiment [5] it was 10.5 nM; in experiment [6], 43.7 nM. The Max was 111% in experiment [2] and 40% in experiment [4]. Also, the Ki in experiment [7] was 200 nM.

Take `CCSc1ccccc1NCC1=NCCN1`: the EC50 in experiment [1] is 28.2 nM; in experiment [3], 13.8 nM; in experiment [5], 3.39 nM; in experiment [6] it was 51.3 nM. Moreover, the Max came out at 109% in experiment [2] and 67% in experiment [4]. The compound also had a Ki in experiment [7] of 81.3 nM.
